As a reminder, the GI50 is the concentration at which growth is held to half of that of the control. A low value points to more potent growth inhibition. For orientation: inhibition means the percentage by which the read-out fell short of the control. Lower therefore signals little suppression.

Consider 2 compounds from ChEMBL document CHEMBL1955742, “Synthesis and SAR studies of phenanthroindolizidine and phenanthroquinolizidine alkaloids as potent anti-tumor agents” (2012).

Bounds are passed on as bounds.

Assay type in all cases: functional
The subject of experiment [1] is HL-60. Nature of the experiment: Antiproliferative activity against human HL60 cells after 72 hrs by SRB assay. Particulars: Homo sapiens, HL-60, 72 h. A digest of the protocol:
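HL60 human promyelocytic leukemia cells were seeded and grown for 24 h, then given compounds and cultured for another 72 h. Read-out was SRB, per the table footnote. GI50 was obtained by the Logit method from three or more independent experiments.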
A general note: In SRB staining, fixed cells bind dye roughly in proportion to their protein.

In experiment [2] the test system is A549. Nature of the experiment: Antiproliferative activity against human A549 cells at 10^-6 mol/L after 72 hrs by MTT assay. Particulars: A549, 72 h. For orientation: Tetrazolium assays rely on reduction of a dye to a coloured formazan, in cell work by metabolically active cells.
For experiment [3], the system named is HL-60. Nature of the experiment: Antiproliferative activity against human HL60 cells at 10^-8 mol/L after 72 hrs by SRB assay. Particulars: HL-60, 72 h.
The test system of experiment [4] is A549. As to the kind of experiment: Antiproliferative activity against human A549 cells at 10^-7 mol/L after 72 hrs by MTT assay. Particulars: A549, 72 h.
In experiment [5] the test system is HL-60. As to the kind of experiment: Antiproliferative activity against human HL60 cells at 10^-6 mol/L after 72 hrs by SRB assay. Particulars: HL-60, 72 h.
For experiment [6], the system named is A549. As to the kind of experiment: Antiproliferative activity against human A549 cells after 72 hrs by MTT assay. Particulars: Homo sapiens, A549, 72 h. A digest of the protocol: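 A549 human lung adenocarcinoma epithelial cells were seeded and grown for 24 h, then exposed to compounds for a further 72 h. Proliferation was read by MTT, as assigned in the table footnote. GI50 was calculated by the Logit method from at least three independent experiments.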

Experiment [7] has as its system A549. As to the kind of experiment: Antiproliferative activity against human A549 cells at 10^-8 mol/L after 72 hrs by MTT assay. Particulars: A549, 72 h.
The test system of experiment [8] is HL-60. As to the kind of experiment: Antiproliferative activity against human HL60 cells at 10^-7 mol/L after 72 hrs by SRB assay. Particulars: HL-60, 72 h.

As to `COc1cc2c3c(c4ccc(O)cc4c2cc1OC)CN1CCC[C@@H]1C3`, the GI50 in the experiment on HL-60 [1] and in the experiment with A549 [6] was < 1 nM throughout. In addition, the inhibition at 1 µM in the experiment with A549 [2] is 94.8%; in the experiment on HL-60 [5] it was 89.7%. Also, the inhibition at 0.01 µM in the experiment with HL-60 [3] amounted to 86.5%; with A549 [7], 86%. For the same compound, the results for the inhibition at 0.1 µM with A549 [4] and with HL-60 [8] were 92.3% and 87.1%, respectively.

On to `COc1cc2c3c(c4cc(OC)c(OC)cc4c2cc1OC)CN1CCCC1C3` (racemic) [(+/-)-TYLOPHORINE], for which the concentration for 50% growth inhibition (GI50) with HL-60 [1] came out at 100 nM; with A549 [6], 1300 nM. Besides, the figures for the inhibition at 1 µM in the experiment with A549 [2] and in the experiment with HL-60 [5] were 72.3% and 71.3%, respectively. Moreover, the inhibition at 0.01 µM amounted to 14.9% in the experiment on HL-60 [3] and 6% in the experiment on A549 [7]. Besides, the inhibition at 0.1 µM was found to be 61.4% with A549 [4] and 40.5% in the experiment on HL-60 [8].
